According to article PMC6371780 (ACS chemical neuroscience, 2018):
Like-named read-outs stand apart in the source and are kept apart here.

Tests used:
COX-1 [1] = molecular target: T1, COX-1 (Macaca mulatta, UniProt F6S984); experiment: kinetic modeling of PET data; assay type: in vivo, rhesus monkey; conditions: for VND of [11C]PS13 (x-axis intercept of Lassen plot), by blocker experiment: PS13 1 mg/kg or KTP-Me 3 mg/kg as blocker; for reduction of [11C]PS13 brain regional VT values by preadministration: KTP-Me 3 mg/kg, MC1 0.3 mg/kg i.v.
T1 sequence (F6S984 25-599): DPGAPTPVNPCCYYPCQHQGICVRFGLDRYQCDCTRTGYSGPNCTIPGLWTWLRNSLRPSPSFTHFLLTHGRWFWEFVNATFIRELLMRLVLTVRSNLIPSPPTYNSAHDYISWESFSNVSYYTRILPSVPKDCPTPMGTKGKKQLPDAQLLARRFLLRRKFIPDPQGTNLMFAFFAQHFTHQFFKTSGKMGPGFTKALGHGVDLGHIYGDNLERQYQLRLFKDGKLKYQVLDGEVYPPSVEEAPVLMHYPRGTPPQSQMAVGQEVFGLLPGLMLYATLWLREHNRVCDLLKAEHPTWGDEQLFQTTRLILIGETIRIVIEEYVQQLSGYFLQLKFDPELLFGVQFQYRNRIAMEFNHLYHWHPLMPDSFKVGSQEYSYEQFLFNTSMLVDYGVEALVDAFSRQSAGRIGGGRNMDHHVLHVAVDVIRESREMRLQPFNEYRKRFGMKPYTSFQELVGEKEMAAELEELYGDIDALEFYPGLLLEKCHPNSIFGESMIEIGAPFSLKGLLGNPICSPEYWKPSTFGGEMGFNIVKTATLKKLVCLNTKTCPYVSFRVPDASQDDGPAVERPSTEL
In short: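 Each baseline scan was followed >3 h later by a blocking scan, with blocker given as an i.v. bolus 5–10 min before radioligand. Femoral arterial samples were taken every 15 s to 120 s, then at 3–120 min, and parent radioligand was measured by reversed-phase radio-HPLC. VT was estimated by voxel-level Logan analysis, uncorrected for blood volume, with identifiability as % SE. A Lassen plot of regional VT gave occupancy from its slope and VND from its x-intercept.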

COX-1 [2] = molecular target: T1, COX-1; experiment: paired baseline/preblock PET experiments with [11C]PS13 in rhesus monkey; assay type: in vivo, rhesus monkey (Macaca mulatta); conditions: for whole-brain radioactivity of [11C]PS13 after administration of blocker: 45 min after radioligand, PS13 1 mg/kg, KTP-Me 3 mg/kg i.v.; for peak whole-brain radioactivity of [11C]PS13 after administration of blocker: blocker i.v. before [11C]PS13: PS13 1 mg/kg, KTP-Me 3 mg/kg, MC1 0.3 mg/kg; for decline of whole-brain radioactivity from peak / radioactivity in whole brain: 45 min after injection
In short: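 Male rhesus monkeys (7.5–12.8 kg) received an i.v. bolus of radioligand (212 ± 37 MBq; 114 ± 74 GBq/μmol) over 1 min. A baseline scan was followed more than 3 h later by a blocking scan, with inhibitor given i.v. minutes before radioligand. Scans were corrected for attenuation and scatter, and frames ran from 30 s to 10 min. Whole-brain (gray matter) time–activity curves were expressed as SUV.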

[3] = cited from earlier work
[4] = baseline PET brain time-activity curves in rhesus monkey; assay type: in vivo, rhesus monkey (Macaca mulatta); conditions: for decline of whole-brain radioactivity from peak / radioactivity concentration in whole brain: at 85 min; for peak radioactivity concentration in whole brain / time of peak radioactivity concentration in whole brain: i.v. radioligand
In short: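 Male rhesus monkeys (7.5–12.8 kg) were given ketamine (10 mg/kg i.m.) and kept on 1.6% isoflurane, head in a stereotaxic frame, and imaged on a microPET Focus 220. Radioligand (212 ± 37 MBq) in saline-ethanol 90:10 was given as an i.v. bolus over 1 min. The 120 min acquisition was reconstructed by FORE/2D FBP with attenuation, scatter and decay correction and coregistered to an MRI template. Regional gray-matter curves were expressed as SUV.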

[5] = plasma free fraction by ultrafiltration, monkey plasma; assay type: in vitro ADME
In short: (§1)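 Free fraction was measured in triplicate by ultrafiltration through membrane filters, with filtrate radioactivity read by γ-counting. Plasma was venous plasma from each monkey, or pooled human arterial plasma stored at −80 °C. The human plasma served as the standard for normalization across studies.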

[6] = radioligand stability in monkey whole blood and plasma in vitro; assay type: in vitro ADME; conditions: monkey whole blood or plasma, 30 min, room temperature
In short: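 Formulated radioligand was incubated with monkey whole blood or plasma at room temperature for at least 30 min. Blood was lysed with water, and samples were deproteinized with acetonitrile and centrifuged at 10 000g. Supernatants were analysed by reversed-phase radio-HPLC, and precipitates were γ-counted for extraction efficiency. Stability was taken as the % unchanged radioligand divided by radiochemical purity.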

[7] = log D by partition between n-octanol and sodium phosphate buffer; assay type: physicochemical; conditions: n-octanol / sodium phosphate buffer 0.15 M, pH 7.4
In short: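 Radioligand partitioned between n-octanol and 0.15 M sodium phosphate buffer, pH 7.4. Radioactivity in each phase counted by γ-counter. Buffer-phase radioactivity corrected for parent fraction by reversed-phase radio-HPLC on a C18 column.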

[8] = radiometabolite analysis of monkey plasma after i.v. radioligand; assay type: in vivo, rhesus monkey
[9] = plasma free fraction by ultrafiltration, pooled human plasma; assay type: in vitro ADME; conditions: pooled (standard) human plasma
In short: as §1

COX-1 [10] = conditions: cited from earlier work; for IC50: read-out: IC50 COX-1 monkey
COX-1 [11] = conditions: cited from earlier work
COX-2 [12] = conditions: read-out: IC50 COX-2 monkey; cited from earlier work
COX-2 [13] = conditions: read-out: IC50 COX-2 human; cited from earlier work
COX-1 [14] = conditions: cited from earlier work; remark: listed apart in the source
[15] = baseline of the paired experiment using KTP-Me
[16] = baseline of the paired experiments using PS13
[17] = baseline of the paired experiment with MC1

COc1ccc(-c2nc(OCC(F)(F)F)nn2-c2ccc(OC)cc2)cc1 [PS13, 1,5-bis(4-methoxyphenyl)-3-(2,2,2-trifluoroethoxy)-1H-1,2,4-triazole]
VND of [11C]PS13 (x-axis intercept of Lassen plot), by blocker experiment (COX-1 [1]): 2.5 mL/cm^3 | reduction of [11C]PS13 brain regional VT values by preadministration (COX-1 [1]; PS13 1 mg/kg): about 55% | receptor occupancy at 1 mg/kg (COX-1 [1]; rhesus monkey, iv, read-out: COX-1 occupancy (slope of Lassen plot)): 87 ± 4% | whole-brain radioactivity of [11C]PS13 after administration of blocker (COX-1 [2]): 1.11 SUV | peak whole-brain radioactivity of [11C]PS13 after administration of blocker (COX-1 [2]): 3.60 SUV

[^11C]-Ketoprofen [[^11C]KTP]
brain penetrance [3]: poorly brain-penetrant

[2H]C([2H])([18F])Oc1nc(-c2ccc(OC)cc2)n(-c2ccc(OC)cc2)n1 [[^2H2,^18F]PS2]
decline of whole-brain radioactivity from peak [4]: 74% | radioactivity concentration in whole brain [4]: 1.05 SUV | peak radioactivity concentration in whole brain ([4]; rhesus monkey): 4.11 SUV | time of peak radioactivity concentration in whole brain ([4]; rhesus monkey): 7 min | radioactivity in skull on brain image (radiodefluorination) ([4]; rhesus monkey): uptake of radioactivity in skull | monkey fP (n = 3) [5]: 0.039 ± 0.001 | radiochemical stability [6]: > 99% | log D (n = 6) [7]: 3.26 ± 0.01 | radioactivity in plasma that was parent radioligand ([8]; by about 25 min after i.v. injection): 50% | human fP (n = 3) [9]: 0.021 ± 0.000

COc1ccc(-c2nc(OCC(F)(F)F)nn2-c2ccc(OC)cc2)cc1 [[^11C]PS13, [^11C]1,5-bis(4-methoxyphenyl)-3-(2,2,2-trifluoroethoxy)-1H-1,2,4-triazole]
decline of whole-brain radioactivity from peak [4]: 54% | monkey fP (n = 3) [5]: 0.011 ± 0.001 | radiochemical stability [6]: > 99% | identifiability (SE) of VT (COX-1 [1]; all examined brain regions, Logan graphical analysis): 0.1–1.8% | radioactivity uptake in brain specifically bound to COX-1 (COX-1 [1]; pharmacological preblock experiments, monkey): about 55% | decline of whole-brain radioactivity from peak (COX-1 [2]; [15]): 43% | radioactivity in whole brain (COX-1 [2]; [15]): 1.65 SUV | decline of whole-brain radioactivity from peak (COX-1 [2]; [16]): 36% | radioactivity in whole brain (COX-1 [2]; [16]): 1.88 SUV | peak radioactivity in whole brain (COX-1 [2]; [15]): 2.90 SUV | peak uptake of radioactivity in brain (COX-1 [2]; [17]): 3.73 SUV | time of peak uptake of radioactivity in brain (COX-1 [2]; [17]): 3.5 min | peak radioactivity in whole brain (COX-1 [2]; [16]): 2.92 SUV | log D (n = 6) [7]: 4.26 ± 0.04 | radioactivity in plasma represented by each species ([8]; 90 min after i.v. injection of [11C]PS13, radio-HPLC): 48.9% | radioactivity in plasma represented by unchanged radioligand ([8]; at 90 min, baseline and self-block experiments): about 50% | human fP (n = 3) [9]: 0.002 ± 0.000

C[C@H](C(=O)O)c1cccc(C(=O)c2ccccc2)c1 [KTP, (S)-ketoprofen, reference compound]
IC50 (COX-1 [10]): 1 nM | IC50 (COX-1 [11]; read-out: IC50 COX-1 human): 20 nM | IC50 (COX-1 [11]; read-out: IC50 for inhibiting human COX-1): 47 nM | IC50 (COX-2 [12]): 400 nM

COc1ccc(-c2nc(O[11CH3])nn2-c2ccc(OC)cc2)cc1 [[^11C]PS1]
decline of whole-brain radioactivity from peak [4]: 85% | radioactivity concentration in whole brain [4]: 0.62 SUV | peak radioactivity concentration in whole brain ([4]; rhesus monkey): 4.26 SUV | time of peak radioactivity concentration in whole brain ([4]; rhesus monkey): 1.75 min | monkey fP (n = 3) [5]: 0.042 ± 0.001 | radiochemical stability [6]: > 99% | log D (n = 6) [7]: 3.29 ± 0.00 | human fP (n = 3) [9]: 0.036 ± 0.001

COc1cc(NCc2cccs2)nc(-c2ccc(S(C)(=O)=O)cc2)n1 [MC1, 6-methoxy-2-(4-(methylsulfonyl)phenyl)-N-(thiophen-2-ylmethyl)pyrimidin-4-amine, reference compound]
fold lower potency for inhibiting COX-1 than COX-2 (COX-1 [10]; monkey): > 1000 fold | fold lower potency for inhibiting COX-1 than COX-2 (COX-1 [11]; human): > 1000 fold | reduction of [11C]PS13 brain regional VT values by preadministration (COX-1 [1]; PS13 1 mg/kg): no effect | time of peak brain radioactivity of [11C]PS13 after administration of blocker (COX-1 [2]; MC1 0.3 mg/kg i.v.): 3.5 min | peak whole-brain radioactivity of [11C]PS13 after administration of blocker (COX-1 [2]): 4.86 SUV

COc1ccc(-c2nc(OCF)nn2-c2ccc(OC)cc2)cc1 [[^2H2,^18F]PS2]
IC50 (COX-1 [10]): 3.6 ± 1 nM | IC50 (COX-1 [11]; read-out: IC50 COX-1 human): 4 ± 2 nM | IC50 (COX-2 [12]): > 1000 nM

COc1ccc(-c2nc(OC)nn2-c2ccc(OC)cc2)cc1 [[^11C]PS1]
IC50 (COX-1 [10]): 4.6 ± 1.3 nM | IC50 (COX-2 [13]): > 1000 nM | IC50 (COX-1 [11]; read-out: IC50 COX-1 human): 5 ± 5.2 nM | IC50 (COX-2 [12]): > 1000 nM

COC(=O)[C@@H](C)c1cccc(C(=O)c2ccccc2)c1 [KTP-Me, (S)-ketoprofen methyl ester, reference compound]
VND of [11C]PS13 (x-axis intercept of Lassen plot), by blocker experiment (COX-1 [1]): 1.8 mL/cm^3 | COX-1 occupancy (slope of Lassen plot) (COX-1 [1]; PS13 1 mg/kg, KTP-Me 3 mg/kg i.v., radioligand [11C]PS13): 72 ± 4% | whole-brain radioactivity of [11C]PS13 after administration of blocker (COX-1 [2]): 1.09 SUV | peak whole-brain radioactivity of [11C]PS13 after administration of blocker (COX-1 [2]): 4.14 SUV

C[C@@H](C(=O)O)c1cccc(C(=O)c2ccccc2)c1 (single isomer, unassigned) [R-enantiomer of KTP]
potency for inhibiting COX-1 (COX-1 [14]): negligible potency
